Paper PMC4263960 (Pediatric blood & cancer, 2013)
Read-outs that look alike come from different tables or passages of the source.

Tests used:
NB-1643 cell line = assay: DIMSCAN in vitro cytotoxicity testing, NB-1643; assay type: cell-based
Outline: (§1)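 Test compound incubated with cells of a 24-line pediatric cancer panel for 96 h at 0.1 nM to 1 μM, then assessed by DIMSCAN. Relative IC50 (rIC50) derived per line. Panel comparison value is the panel rIC50 divided by the rIC50 of each cell line.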

[1] = tested on: MLL-7 tertiary infant precursor B-ALL xenograft; assay: PPTP in vivo xenograft testing, MLL-7; set-up: species or system mice
[2] = Human pharmacokinetics of eribulin; assay type: in vivo, humans; settings: plasma, intravenous, 1.4 mg/m2
KT-16 rhabdoid xenograft = assay: PPTP in vivo xenograft testing, KT-16; set-up: species or system mice
[3] = intravenous dose of 2 mg/kg; different mouse strain; cited from earlier work
[4] = tested on: NB-1771 neuroblastoma xenograft; assay: PPTP in vivo xenograft testing, NB-1771; set-up: species or system mice
[5] = tested on: OS-9 osteosarcoma xenograft; assay: PPTP in vivo xenograft testing, OS-9; set-up: species or system mice
[6] = tested on: Rh41 ALV rhabdomyosarcoma xenograft; assay: PPTP in vivo xenograft testing, Rh41; set-up: species or system mice
RS4;11 cell line = assay: DIMSCAN in vitro cytotoxicity testing, RS4; assay type: cell-based
Outline: as §1

[7] = Eribulin pharmacokinetics in SCID mice
[8] = 1 mg/kg IP Q4Dx3 repeated at Day 21

With `C=C1C[C@@H]2CC[C@@]34C[C@H]5O[C@H]6[C@@H](O3)[C@H]3O[C@H](CC[C@@H]3O[C@H]6[C@H]5O4)CC(=O)C[C@@H]3[C@@H](OC)[C@@H](C[C@H](O)CN)O[C@H]3C[C@H]3O[C@@H](CC[C@@H]1O2)C[C@@H](C)C3=C` [Eribulin] the “Panel rIC50/Line rIC50” value (NB-1643 cell line; NB-1643) was 0.57, the Relative in/out% (NB-1643 cell line; NB-1643) was −97% and the “Ymin % (observed)” value (NB-1643 cell line; NB-1643) was 0.53%. The IC50 (NB-1643 cell line; NB-1643, 96 h, read-out: rIC50) was 0.47 nM, the EFS activity ([1]; 1.5 mg/kg IP) was “High (High activity requires: (a) an EFS T/C >2; (b) a significant difference in EFS distributions, and (c) a net reduction in median tumor volume for animals in the treated group at the end of treatment as compared to at treatment initiation)” and the Response activity ([1]; 1.5 mg/kg IP) was “High (A high level of activity is indicated by a score of 6 or more)”. For the same compound, the “EFS T/C” value ([1]; 1.5 mg/kg IP Q4Dx3 repeated at Day 21) was greater than 4.7, the “Median final RTV (CD45%)” value ([1]; CD45%, 1.5 mg/kg IP) was 0.0% and the AUC [2] was 1580 ng·h/mL. For the same compound, the EFS activity (KT-16 rhabdoid xenograft; 1 mg/kg IP) was “Low (Low activity = EFS T/C <2)”, the Response activity (KT-16 rhabdoid xenograft; 1 mg/kg IP) was “Low (low activity by a score of <2)” and the T/C volume activity (KT-16 rhabdoid xenograft; 1 mg/kg IP) was “Low (Low activity = T/C >0.45)”. The “EFS T/C” value (KT-16 rhabdoid xenograft; [8]) was 1.1, the “Median final RTV (CD45%)” value (KT-16 rhabdoid xenograft; [8]) was greater than 4 and the Time to event (KT-16 rhabdoid xenograft; [8]) was 12.1. For the same compound, the “Tumor volume T/C” value (KT-16 rhabdoid xenograft; 1 mg/kg IP, Day 21 or earlier) was 0.76, the AUC [3] was 1,132 ng hour/ml and the EFS activity ([4]; 1 mg/kg IP) was “Low (Low activity = EFS T/C <2)”. For the same compound, the Response activity ([4]; 1 mg/kg IP) was “Int (intermediate activity by a score of ≥2 but <6)”, the T/C volume activity ([4]; 1 mg/kg IP) was “Low (Low activity = T/C >0.45)” and the “EFS T/C” value [4, 8] was 2.0. The “Median final RTV (CD45%)” value [4, 8] was greater than 4, the Time to event [4, 8] was 14.8 and the “Tumor volume T/C” value ([4]; 1 mg/kg IP, Day 21 or earlier) was 0.56. The EFS activity ([5]; 1 mg/kg IP) was “Low (Low activity = EFS T/C <2)”, the Response activity ([5]; 1 mg/kg IP) was “Low (low activity by a score of <2)” and the T/C volume activity ([5]; 1 mg/kg IP) was “Low (Low activity = T/C >0.45)”. The “EFS T/C” value [5, 8] was 1.4, the “Median final RTV (CD45%)” value [5, 8] was greater than 4 and the Time to event [5, 8] was 26.3. For the same compound, the “Tumor volume T/C” value ([5]; 1 mg/kg IP, Day 21 or earlier) was 0.61, the EFS activity ([6]; 1 mg/kg IP) was “High (High activity requires: (a) an EFS T/C >2; (b) a significant difference in EFS distributions, and (c) a net reduction in median tumor volume for animals in the treated group at the end of treatment as compared to at treatment initiation)” and the Response activity ([6]; 1 mg/kg IP) was “High (A high level of activity is indicated by a score of 6 or more)”. For the same compound, the T/C volume activity ([6]; 1 mg/kg IP) was “High (High activity = T/C ≤0.15)”, the “EFS T/C” value [6, 8] was greater than 3.0 and the “Median final RTV (CD45%)” value [6, 8] was 0.0. The “Tumor volume T/C” value ([6]; 1 mg/kg IP, Day 21 or earlier) was 0.07, the IC50 (RS4;11 cell line; Homo sapiens, RS4-11, 96 h, read-out: rIC50) was less than 0.1 nM and the “Panel rIC50/Line rIC50” value (RS4;11 cell line; RS4;11) was greater than 2.74. The Relative in/out% (RS4;11 cell line; RS4;11) was −99%, the “Ymin % (observed)” value (RS4;11 cell line; RS4;11) was 0.22% and the “AUC (area under the plasma drug concentration-time curve)” value ([7]; 1 mg/kg dose, SCID mice) was 658 ng·h/mL. The “AUC per course of treatment” value ([7]; preclinical setting, three doses of 1 mg/kg per course) was 1,974 ng hour/ml.
